# Source: publication PMC7906539 (Medicinal chemistry research : an international journal for …, 2020)
# pIC50: −log10 of the molar value. “Also recorded” adds a separate entry of the source.
# How the values were obtained:
# [1] = target: death-associate protein kinase 1 (DAPK1) (Homo sapiens, UniProt P53355); experiment: CaM-dependent kinase assay; type: biochemical; conditions: single concentration of 100 μM, in the presence of CaM
# How it was run: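 Recombinant DAPK1 (25 ng), run with ADP-Glo at 5 μM ATP with native swine myelin basic protein as substrate, in the presence of CaM. Test compound is added at a single 100 μM (DMSO) and reacted 60 min at room temperature. Luminescence is read, and activity is expressed as percent of the no-compound reaction. Three experiments, ≥2 replicates each; mean ± SEM.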
# Kinetic solubility = type: physicochemical
# [2] = target: His-mHtt and GST-CaM (CaM–mHtt interaction) (Homo sapiens, UniProt P0DP23+P42858); experiment: CaM/mHtt AlphaScreen binding assay; conditions: read-out: AlphaScreen CaM–mHtt, IC50; triplicate
# Sequence of His-mHtt and GST-CaM (CaM–mHtt interaction) (P42858 whole entry, one chain of several): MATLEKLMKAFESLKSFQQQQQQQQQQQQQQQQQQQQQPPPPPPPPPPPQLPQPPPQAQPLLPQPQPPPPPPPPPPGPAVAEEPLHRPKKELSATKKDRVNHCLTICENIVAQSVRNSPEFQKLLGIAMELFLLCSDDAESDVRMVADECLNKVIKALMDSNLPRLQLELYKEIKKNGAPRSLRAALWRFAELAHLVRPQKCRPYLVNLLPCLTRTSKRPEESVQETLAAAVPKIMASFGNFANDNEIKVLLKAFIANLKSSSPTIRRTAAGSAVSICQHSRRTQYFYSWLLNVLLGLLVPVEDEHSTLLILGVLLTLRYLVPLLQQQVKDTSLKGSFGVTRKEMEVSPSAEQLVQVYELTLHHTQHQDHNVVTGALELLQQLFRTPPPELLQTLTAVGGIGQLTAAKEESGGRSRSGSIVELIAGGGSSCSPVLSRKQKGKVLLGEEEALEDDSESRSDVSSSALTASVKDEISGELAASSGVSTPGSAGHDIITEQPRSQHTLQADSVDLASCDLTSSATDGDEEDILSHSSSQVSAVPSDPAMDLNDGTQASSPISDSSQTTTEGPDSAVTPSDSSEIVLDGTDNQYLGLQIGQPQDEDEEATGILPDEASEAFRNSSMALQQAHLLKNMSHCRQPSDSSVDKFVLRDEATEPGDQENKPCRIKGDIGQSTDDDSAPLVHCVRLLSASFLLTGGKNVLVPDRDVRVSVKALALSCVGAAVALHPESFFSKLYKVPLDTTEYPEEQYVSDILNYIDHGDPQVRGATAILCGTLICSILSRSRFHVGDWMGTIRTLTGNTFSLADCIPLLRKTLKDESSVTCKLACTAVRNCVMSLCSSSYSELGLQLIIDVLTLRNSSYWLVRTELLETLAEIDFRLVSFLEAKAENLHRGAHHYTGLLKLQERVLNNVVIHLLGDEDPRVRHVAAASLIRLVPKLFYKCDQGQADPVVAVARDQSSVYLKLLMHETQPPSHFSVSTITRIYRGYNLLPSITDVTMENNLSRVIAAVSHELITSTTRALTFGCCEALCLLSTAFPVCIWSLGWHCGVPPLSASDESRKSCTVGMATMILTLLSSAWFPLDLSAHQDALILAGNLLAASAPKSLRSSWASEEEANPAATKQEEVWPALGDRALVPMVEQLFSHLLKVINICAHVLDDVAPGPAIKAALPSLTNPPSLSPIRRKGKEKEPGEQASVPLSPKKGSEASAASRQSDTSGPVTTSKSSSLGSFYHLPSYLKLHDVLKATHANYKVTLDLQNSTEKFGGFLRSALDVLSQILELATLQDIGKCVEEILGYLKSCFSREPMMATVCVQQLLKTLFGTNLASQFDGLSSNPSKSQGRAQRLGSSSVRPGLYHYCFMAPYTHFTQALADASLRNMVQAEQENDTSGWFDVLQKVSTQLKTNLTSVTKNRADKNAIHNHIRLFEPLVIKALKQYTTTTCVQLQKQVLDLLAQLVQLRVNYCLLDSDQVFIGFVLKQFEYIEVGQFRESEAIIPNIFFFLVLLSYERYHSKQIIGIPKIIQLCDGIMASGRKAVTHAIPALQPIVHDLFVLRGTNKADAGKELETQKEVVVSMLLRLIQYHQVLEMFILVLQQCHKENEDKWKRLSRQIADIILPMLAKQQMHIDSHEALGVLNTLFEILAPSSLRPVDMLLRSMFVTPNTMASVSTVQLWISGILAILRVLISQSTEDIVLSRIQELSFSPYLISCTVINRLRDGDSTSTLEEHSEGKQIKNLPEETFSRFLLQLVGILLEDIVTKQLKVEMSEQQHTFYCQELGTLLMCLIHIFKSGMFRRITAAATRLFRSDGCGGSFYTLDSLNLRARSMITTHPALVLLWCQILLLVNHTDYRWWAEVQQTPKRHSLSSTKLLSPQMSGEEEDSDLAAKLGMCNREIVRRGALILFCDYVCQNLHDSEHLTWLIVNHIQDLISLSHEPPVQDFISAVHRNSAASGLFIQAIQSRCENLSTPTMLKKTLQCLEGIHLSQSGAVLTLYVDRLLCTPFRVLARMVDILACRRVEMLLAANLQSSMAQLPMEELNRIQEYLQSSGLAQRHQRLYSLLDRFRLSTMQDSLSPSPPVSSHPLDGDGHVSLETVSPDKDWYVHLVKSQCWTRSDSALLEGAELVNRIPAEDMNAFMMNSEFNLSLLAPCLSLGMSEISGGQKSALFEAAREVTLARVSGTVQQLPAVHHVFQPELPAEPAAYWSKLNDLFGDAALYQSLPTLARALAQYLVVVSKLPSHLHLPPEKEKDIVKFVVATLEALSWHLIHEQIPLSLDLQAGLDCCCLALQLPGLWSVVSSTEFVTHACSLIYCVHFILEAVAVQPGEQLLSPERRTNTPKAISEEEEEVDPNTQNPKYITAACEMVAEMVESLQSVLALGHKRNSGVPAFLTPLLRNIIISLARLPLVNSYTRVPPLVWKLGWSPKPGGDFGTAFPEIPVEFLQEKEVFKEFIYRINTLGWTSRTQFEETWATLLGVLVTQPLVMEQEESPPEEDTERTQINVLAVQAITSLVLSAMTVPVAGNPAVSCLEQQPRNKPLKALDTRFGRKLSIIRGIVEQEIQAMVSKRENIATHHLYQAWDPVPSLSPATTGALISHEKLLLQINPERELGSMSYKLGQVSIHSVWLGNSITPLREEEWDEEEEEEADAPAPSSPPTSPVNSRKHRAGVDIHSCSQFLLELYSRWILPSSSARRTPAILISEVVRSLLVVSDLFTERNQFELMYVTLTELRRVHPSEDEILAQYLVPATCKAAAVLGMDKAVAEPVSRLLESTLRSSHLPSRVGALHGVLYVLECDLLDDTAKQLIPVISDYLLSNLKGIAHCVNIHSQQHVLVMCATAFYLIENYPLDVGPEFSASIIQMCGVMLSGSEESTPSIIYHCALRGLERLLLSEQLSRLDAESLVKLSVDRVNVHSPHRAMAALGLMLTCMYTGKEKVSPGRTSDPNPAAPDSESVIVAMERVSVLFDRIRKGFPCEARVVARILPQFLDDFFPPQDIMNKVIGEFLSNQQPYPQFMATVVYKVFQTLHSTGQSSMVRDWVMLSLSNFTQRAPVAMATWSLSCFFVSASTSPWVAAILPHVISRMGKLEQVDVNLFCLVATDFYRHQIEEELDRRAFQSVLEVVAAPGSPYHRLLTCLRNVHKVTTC
# How it was run: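 His-mHtt (10 nM) preincubated 30 min with test compound, then GST-CaM (10 nM) added for 60 min at room temperature. Ni-chelate acceptor (10 μg/mL) and glutathione donor beads (15 μg/mL) are added for 2 h, then Alpha counts are read. Final 300–0.002 μM, triplicate; % inhibition normalized to DMSO controls.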
# [3] = tested on: mHtt toxicity in PC12 cells; experiment: Protection against mHtt toxicity in neuronal cell model for HD; type: cell-based; conditions: three different concentrations
# How it was run: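 Each experiment run at least three times; values reported as mean ± standard error of the mean.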
# [4] = tested on: calcium/CaM-dependent kinase 2γ (CaMK2γ); experiment: CaM-dependent kinase assay; type: biochemical, Human; conditions: single concentration of 100 μM, in the presence of CaM
# How it was run: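 ADP-Glo reaction with CaMK2γ (12 ng), 25 μM ATP and Autocamtide-2 substrate, carried out with CaM present. Test compound is at a single 100 μM from DMSO; incubation 60 min at room temperature. Luminescent readout gives percent enzyme activity relative to the reaction without compound. Run three times with at least two replicates per experiment; mean ± SEM.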
# SH-SY5Y cells = experiment: Cytotoxicity assay; type: cell-based; conditions: SH-SY5Y cells, 24 h incubation, CellTiter-Glo
# How it was run: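 SH-SY5Y cells seeded at 6000/well in 1:1 EMEM/F12 with 10% FBS. Exposure 24 h at 37 °C, then CellTiter-Glo luminescence read. Percent cytotoxicity normalized to DMSO controls.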
# PAMPA permeability = type: in vitro ADME
# Sequence of death-associate protein kinase 1 (DAPK1) (P53355 1-363): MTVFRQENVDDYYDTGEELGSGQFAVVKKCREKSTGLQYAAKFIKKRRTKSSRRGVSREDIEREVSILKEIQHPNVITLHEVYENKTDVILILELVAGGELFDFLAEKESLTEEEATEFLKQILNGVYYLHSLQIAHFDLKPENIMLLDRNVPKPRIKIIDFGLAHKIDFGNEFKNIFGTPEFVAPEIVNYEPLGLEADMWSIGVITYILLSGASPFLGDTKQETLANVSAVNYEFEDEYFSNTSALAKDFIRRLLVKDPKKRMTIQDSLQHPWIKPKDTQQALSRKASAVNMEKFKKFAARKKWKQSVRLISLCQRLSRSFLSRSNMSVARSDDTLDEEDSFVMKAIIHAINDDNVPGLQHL
compound,measurement,setting,value
"C=C1CCN([C@@H](CC(C)C)C(=O)NCCc2ccc(Cl)c(Cl)c2)S(=O)(=O)c2ccccc21 [Compound 9h, (S)-N-(3,4-Dichlorophenethyl)-4-methyl-2-(5-methylene-1,1-dioxido-4,5-dihydrobenzo[f][1,2]thiazepin-2(3H)-yl) pentanamide]",Inhibition of DAPK1 enzyme activity (in words),[1],but not DAPK1 activity
same,kinetic solubility,Kinetic solubility,0.6 µM
same,pIC50,[2],6.26
same,Protection against mHtt toxicity (in words),[3],barely measurable activity; also recorded: do not show protection; also recorded: did not show any significant effect
same,Inhibition of CaMK2γ enzyme activity (in words),[4],statistically significant impact; also recorded: statistically significant effect on inhibition
same,"Cytotoxicity (SH-SY5Y cells, 24 h)",SH-SY5Y cells,>300 µM
same,permeability (PAMPA assay),PAMPA permeability,0.76 ×10⁻⁶ cm/s
